From ChEMBL document CHEMBL1140745, “Rationalizing the activities of diverse cholecystokinin 2 receptor antagonists using molecular field points” (J Med Chem, 2008) come the findings set out here.

For experiment [1], the target named is T1, Cholecystokinin receptor type A (Cavia porcellus, UniProt Q63931).
T1 sequence (Q63931 whole entry): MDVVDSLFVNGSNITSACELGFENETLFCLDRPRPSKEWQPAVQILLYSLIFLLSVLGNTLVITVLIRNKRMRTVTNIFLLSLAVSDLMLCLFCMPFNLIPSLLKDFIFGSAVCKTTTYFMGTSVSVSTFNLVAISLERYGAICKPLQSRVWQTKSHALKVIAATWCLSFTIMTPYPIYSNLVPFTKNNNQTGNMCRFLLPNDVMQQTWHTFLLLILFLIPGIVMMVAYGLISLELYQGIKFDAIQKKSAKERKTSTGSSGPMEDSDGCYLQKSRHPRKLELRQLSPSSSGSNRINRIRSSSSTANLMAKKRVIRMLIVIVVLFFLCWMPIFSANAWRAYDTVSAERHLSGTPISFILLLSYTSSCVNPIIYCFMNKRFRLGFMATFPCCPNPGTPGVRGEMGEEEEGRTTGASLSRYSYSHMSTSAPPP
Nature of the experiment: Displacement of [125I]BH-CCK-8S from […] expressed in guinea pig pancreatic cells. Format: cell-based. The procedure, abridged: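 Radioligand competition binding on guinea pig pancreas cell homogenates, using 20 pM [125I]BH-CCK-8S as the tracer. Affinity is reported as pKi. Results come from at least three separate experiments.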
(In general: In a radioligand displacement assay an active substance lowers the binding of a labelled ligand.)

Experiment [2] concerns the target T2, Gastrin/cholecystokinin type B receptor (Rattus norvegicus) (UniProt P30553).
T2 sequence (whole entry): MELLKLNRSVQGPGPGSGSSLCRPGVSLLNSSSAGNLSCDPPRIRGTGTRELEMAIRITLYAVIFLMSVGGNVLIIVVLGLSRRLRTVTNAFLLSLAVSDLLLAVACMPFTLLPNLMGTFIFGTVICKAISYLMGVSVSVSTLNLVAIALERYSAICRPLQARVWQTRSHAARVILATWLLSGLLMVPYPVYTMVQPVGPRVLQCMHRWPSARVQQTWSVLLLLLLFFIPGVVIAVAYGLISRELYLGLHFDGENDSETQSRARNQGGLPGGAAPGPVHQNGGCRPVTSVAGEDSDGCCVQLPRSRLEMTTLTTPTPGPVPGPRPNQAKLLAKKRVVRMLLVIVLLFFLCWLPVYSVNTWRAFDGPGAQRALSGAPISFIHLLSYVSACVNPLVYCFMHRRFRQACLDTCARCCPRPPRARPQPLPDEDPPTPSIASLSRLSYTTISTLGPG
To be noted: Stomach.

Residues, ends and D or L forms follow the SMILES beside them. *: point of attachment. NHPhenethyl = c1ccc(CCN*)cc1; Boc = CC(C)(C)OC(=O)*

A word on the Ki: it is a measure of affinity in units of concentration, obtained from inhibition or displacement. A higher Ki goes with a looser hold on the target. What is called pKb is the negative decadic logarithm of the Kb, by convention in mol/L. Compound `CC(C)C[C@H](NC(=O)[C@H](Cc1c[nH]c2ccccc12)NC(=O)OC(C)(C)C)C(=O)N[C@@H](CC(=O)O)C(=O)NCCc1ccccc1` (Boc-Trp-Leu-Asp-NHPhenethyl) showed a Ki in experiment [1] of 7940 nM. Besides, the pKb in experiment [2] turned out to be 6.9.
Turning to `C[C@@H](NC(=O)C[C@@H]1CCCN1C(=O)C1C2c3ccccc3C(c3ccccc32)C1C(=O)NCC12CC3CC(CC(C3)C1)C2)C(=O)O` (stereo partly specified), the affinity in experiment [1] corresponds to a Ki of 25100 nM. In experiment [2], this compound showed a pKb of 7.3.
`Nc1cccc2cc(C(=O)NCC34CC5CC(CC(C5)C3)C4)c(C(=O)N[C@@H](Cc3ccccc3)C(=O)Nc3cc(C(=O)O)cc(C(=O)O)c3)cc12` had a Ki in experiment [1] of 2510 nM. The pKb in experiment [2] was 8.2.
Take `O=C(O)c1cc(NC(=O)[C@H](Cc2ccc(I)cc2)NC(=O)c2cc3cc[nH]c3cc2C(=O)NCC23CC4CC(CC(C4)C2)C3)cc(C(=O)O)c1`: the Ki in experiment [1] was 2000 nM. Moreover, the pKb in experiment [2] stood at 9.1.
On the same counts, the results for `COc1ccc(CCNC(=O)[C@H](CC(=O)O)NC(=O)[C@H](Cc2ccc3ccccc3c2)NC(=O)[C@H](Cc2c[nH]c3ccccc23)NC(=O)OC(C)(C)C)cc1` are 63.1 nM and 5.4.
On the same counts, the results for `O=C(O)c1cc(NC(=O)[C@H](Cc2ccccc2)NC(=O)c2cc3cc[nH]c3cc2C(=O)NC2CCCCCC2)cc(C(=O)O)c1` are 3160 nM and 9.3.
For `CN1C(=O)[C@H](NC(=O)Nc2cccc(-c3nnn[nH]3)c2)N=C(c2ccccc2)c2ccccc21`, in experiment [1], the Ki is 316 nM. In experiment [2], this compound showed a negative logarithm of the Kb (pKb) of 8.4.
In experiment [2], `O=C(O)c1cc(NC(=O)[C@H](Cc2ccccc2)NC(=O)c2cc3ccccc3cc2C(=O)NCC23CC4CC(CC(C4)C2)C3)cc(C(=O)O)c1` came in with a pKb of 8.2.
Regarding `CNc1cccc(NC(=O)N[C@@H]2N=C(c3ccccn3)c3ccccc3N(CC(=O)C(C)(C)C)C2=O)c1` [NETAZEPIDE], in experiment [1], the Ki is 398 nM. This compound also gave a pKb in experiment [2] of 9.9.
Compound `O=C(O)c1cccc(NC(=O)c2nc(C3CCCCC3)[nH]c2COC23CC4CC(CC(C4)C2)C3)c1` had a pKb in experiment [2] of 9.1.
As to `O=C(O)c1cc(NC(=O)[C@H](Cc2ccccc2)NC(=O)c2cc3cc[nH]c3cc2C(=O)NCC23CC4CC(CC(C4)C2)C3)cc(C(=O)O)c1`, in experiment [2], the pKb amounted to 9.3.
`O=C(O)c1cccc(NC(=O)c2nc(-c3ccccc3)[nH]c2CC23CC4CC(CC(C4)C2)C3)c1`: the Ki in experiment [1] was 1260 nM. This compound also gave a pKb in experiment [2] of 6.6.
On to `Nc1cccc2cc(C(=O)N[C@@H](Cc3ccccc3)C(=O)Nc3cc(C(=O)O)cc(C(=O)O)c3)c(C(=O)NCC34CC5CC(CC(C5)C3)C4)cc12`, for which, in experiment [1], the Ki is 2510 nM. The same compound displayed a pKb in experiment [2] of 9.
`O=C(O)c1cc(NC(=O)[C@H](Cc2ccccc2)NC(=O)C2C3c4ccccc4C(c4ccccc43)C2C(=O)NCC23CC4CC(CC(C4)C2)C3)cc(C(=O)O)c1` (stereo partly specified): the pKb in experiment [2] was 8.3.
Regarding `O=C1NN(C(=O)Nc2ccc(Br)cc2)[C@H](c2ccccc2)[C@H]1c1ccccc1`, affinity in experiment [1] was put at a Ki of 20000 nM. The pKb in experiment [2] was 5.9.
`Cc1cccc(NC(=O)N[C@@H]2N=C(c3ccccc3)c3ccccc3N(C)C2=O)c1` [L-365260] had a Ki in experiment [1] of 316 nM. In addition, the pKb in experiment [2] came out at 7.6.
In experiment [1], `CC(=O)N1[C@H](CC23CC4CC(CC(C4)C2)C3)C(=O)N(Cc2ccccc2)c2ccccc2C(=O)C[C@H]1C(=O)NCC(=O)O` showed a Ki of 7940 nM. Moreover, the pKb in experiment [2] was determined as 6.8.
On the same counts, the results for `O=C(O)c1cc(NC(=O)[C@H](Cc2ccccc2)NC(=O)c2cc3sccc3cc2C(=O)NCC23CC4CC(CC(C4)C2)C3)cc(C(=O)O)c1` are 794 nM and 9.4.
In the case of `O=C(O)C1C2c3ccccc3C(c3ccccc32)C1C(=O)NCC12CC3CC(CC(C3)C1)C2` (stereo unspecified), in experiment [2], the pKb amounted to 5.6.
Compound `Cn1ccc2cc(C(=O)N[C@@H](Cc3ccccc3)C(=O)Nc3cc(C(=O)O)cc(C(=O)O)c3)c(C(=O)NCC34CC5CC(CC(C5)C3)C4)cc21` showed a Ki in experiment [1] of 3980 nM. The negative logarithm of the Kb (pKb) in experiment [2] came out at 9.8.
Regarding `C[C@](Cc1c[nH]c2ccccc12)(NC(=O)OC1[C@H]2C[C@@H]3C[C@@H](C[C@H]1C3)C2)C(=O)NC[C@H](NC(=O)CCC(=O)O)c1ccccc1` (stereo partly specified) [CI-988], the Ki in experiment [1] was 631 nM.
